Assay results as given in article PMC3447631 (Chemistry & biology, 2012).
Entries after “also recorded” stand apart in the source; their conditions may differ.

Columns and labels:
[1] = In vivo PK studies in mice; details: mouse, plasma
Solubility = assay type: physicochemical; details: limits deliverable dose in vivo
Hep3B-Luc cells = assay: Hep3B-Luc cytotoxicity; assay type: cell-based, human
How it was run: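 Hep3B cells engineered to express luciferase from a CMV promoter, tested alongside primary hepatocytes. Viability was read as bioluminescence at 24, 48 and 72 hours after treatment. Cell division was followed by BrdU uptake, with Oil Red O fat staining.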

[2] = test system: endogenous insulin promoter; assay: Endogenous insulin mRNA; assay type: cell-based, human; details: T6PNE cells
How it was run: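 Q-PCR of endogenous insulin mRNA in T6PNE cells after 48 h exposure to test compound across a concentration series. For fatty acids, cells got 1μM tamoxifen plus fatty acid or DMSO vehicle for 48 hours before RNA harvest. Insulin mRNA was normalized to GAPDH or 18S rRNA; mean ± SE, n=3.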

HNF4α gene expression [3] = assay: HNF4α mRNA expression in MIN6 cells; assay type: cell-based, murine; details: 5 hours
[4] = test system: primary murine hepatocytes; assay: Primary murine hepatocytes in vitro; assay type: cell-based
How it was run: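 Primary murine hepatocytes were exposed to DMSO or test compound (5μM) for 3 days, then fixed and stained with Oil Red O.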

[5] = test system: HNF4α-responsive OTC promoter; assay: OTC promoter-luciferase reporter co-transfected with full length human HNF4α; assay type: cell-based; details: 1μM, 48 hours
Hep3B cells = assay: Hep3B-Luc orthotopic xenograft in liver of nude mice; assay type: in vivo; details: 30 mg/kg IP daily or every other day
How it was run: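 Orthotopic model: luciferase-expressing Hep3B cells were injected into the liver parenchyma of nude mice. Once tumour was established (luciferase counts doubled on 3 consecutive bioluminescent reads), mice received test compound 30 mg/kg IP daily or every other day as tolerated, or DMSO vehicle. Tumour and normal liver were harvested after 20–57 days for Oil Red O, cleaved caspase-3 immunostaining and TUNEL.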

[6] = test system: panel of 60 human tumor cell lines; assay: NCI DTP panel of 60 human tumor cell lines; assay type: cell-based; details: NCI/NIH DTP screen
T6PNE cells = assay: Acylcarnitine analysis by GC/MS of T6PNE cell extracts; assay type: cell-based, human
[7] = Hepatic microsomal stability; assay type: in vitro ADME; details: 60-minute incubation in vitro
HNF4α protein = HNF4α protein and Ki67 in mouse tissues after IP injection; assay type: in vivo; details: mice
tumor cell lines = assay: Toxicity to tumor cell lines versus cultured primary cells in vitro; assay type: cell-based
HNF4α DNA binding = target: T1, HNF4α DNA binding (Homo sapiens, UniProt P41235); assay: HNF4α DNA binding, HNF TransAM ELISA on HepG2 nuclear extracts; assay type: cell-based; details: HepG2 incubated overnight with compound
T1 sequence (P41235 1-474): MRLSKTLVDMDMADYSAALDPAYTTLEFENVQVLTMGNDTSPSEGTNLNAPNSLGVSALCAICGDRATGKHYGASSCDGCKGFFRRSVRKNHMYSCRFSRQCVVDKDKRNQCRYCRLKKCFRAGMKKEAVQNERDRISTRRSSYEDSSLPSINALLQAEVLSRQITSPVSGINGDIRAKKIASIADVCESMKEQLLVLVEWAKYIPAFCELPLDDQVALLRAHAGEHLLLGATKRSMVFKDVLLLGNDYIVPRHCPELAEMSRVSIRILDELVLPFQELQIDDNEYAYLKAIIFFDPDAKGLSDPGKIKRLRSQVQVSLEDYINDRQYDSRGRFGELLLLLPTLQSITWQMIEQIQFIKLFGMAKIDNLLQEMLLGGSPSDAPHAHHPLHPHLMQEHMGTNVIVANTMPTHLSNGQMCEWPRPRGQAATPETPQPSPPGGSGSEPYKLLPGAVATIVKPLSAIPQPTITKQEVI
How it was run: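 HepG2 cells were incubated overnight with test compound. Nuclear protein extracts (5μg) were added to wells bearing an oligonucleotide with an HNF4α binding site. Bound HNF4α was detected with an anti-HNF4α antibody (ELISA). Mean ± SD, n=3 biological replicates; Student's t-test.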

L-type calcium channel = assay: Ricerca hit profiling panel: L-type calcium channel; assay type: binding; details: Ricerca panel of 41 receptors/enzymes
HNF4α gene expression [8] = assay: HNF4α mRNA expression in HepG2 cells; assay type: cell-based; details: 48 hours
How it was run: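 HNF4α mRNA in treated HepG2 cells measured by Q-PCR and normalized to 18S rRNA. Differences in expression assessed by Student's t-test.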

liver = assay: Hepatic steatosis in mice; assay type: in vivo; details: 10 and 30 mg/kg IP, dose-dependent
p57Kip2 expression = assay: Kip2 mRNA in T6PNE cells; assay type: cell-based, human
How it was run: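 Kip2 mRNA in T6PNE cells measured by Q-PCR, normalized to 18s rRNA. Treated and DMSO vehicle cells were compared by Student's t-test.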

CYP (2C19) = CYP (2C19) (Homo sapiens, UniProt P33261); assay: Ricerca hit profiling panel: CYP 2C19; assay type: biochemical; details: Ricerca panel of 41 receptors/enzymes
Sequence of CYP (2C19) (P33261 whole entry): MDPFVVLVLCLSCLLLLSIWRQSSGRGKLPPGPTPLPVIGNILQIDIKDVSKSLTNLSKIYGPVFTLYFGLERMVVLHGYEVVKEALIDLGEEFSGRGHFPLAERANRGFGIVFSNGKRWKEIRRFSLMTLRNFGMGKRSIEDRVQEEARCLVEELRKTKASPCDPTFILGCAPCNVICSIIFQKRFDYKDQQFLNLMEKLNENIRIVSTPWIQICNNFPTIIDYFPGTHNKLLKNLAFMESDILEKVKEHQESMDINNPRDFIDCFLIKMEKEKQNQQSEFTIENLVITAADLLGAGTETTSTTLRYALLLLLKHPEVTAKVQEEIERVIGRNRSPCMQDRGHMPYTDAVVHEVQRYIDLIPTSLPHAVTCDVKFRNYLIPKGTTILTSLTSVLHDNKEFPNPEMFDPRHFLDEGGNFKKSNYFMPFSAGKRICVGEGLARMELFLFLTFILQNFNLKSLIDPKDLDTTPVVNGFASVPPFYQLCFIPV

[9] = Tolerability and VetScan liver panel blood chemistry in mice; assay type: in vivo
How it was run: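 NONcNZO10/LtJ or ICR mice received vehicle (DMSO) or test compound IP once daily for 5 days. Normal-mouse groups were DMSO, 30 mg/kg/day and 10 mg/kg/day (n=4 each). Blood was drawn before sacrifice and run on a VetScan analyzer for ALP, ALT, GGT (IU/L), bile acids (μmol/L), total bilirubin, BUN, cholesterol (mg/dL) and albumin (g/dL).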

PPARγ = assay type: cell-based; details: PPRE-Luc, HeLa
How it was run: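 HeLa cells were co-transfected with a PPRE-Luc reporter, with or without a PPARγ expression vector, then treated with test compound. Read-out was luciferase activity; mean ± SE, n=3.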

HNF4α = target: T2, HNF4α (Homo sapiens, UniProt P41235); assay: DARTS assay in HepG2 cells; assay type: binding; details: HepG2, 20μM, 24hr, subtilisin
T2 sequence (P41235 1-474): T1 sequence (P41235 1-474)
How it was run: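 DARTS: HepG2 cells were treated with DMSO or test compound at 20μM for 24hr. Read-out is the ligand-induced change in HNF4α sensitivity to proteolysis.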

**Q.** Which results are given for `Cc1ccc([N+](=O)[O-])cc1S(=O)(=O)n1c(C)nc2ccccc21` [BI6015, 2-Methyl-1-(2-methyl-5-nitrophenylsulfonyl)-1H-benzo[d]imidazole]?
**A.** AUC ([1]; ip, 30 mg/kg): 26.7 ng·h/mL; half-life ([1]; other: oral gavage or intraperitoneal (IP) injection): ~1.5 h; solubility (Solubility): limited solubility; BrdU incorporation in Hep3B-Luc cells (Hep3B-Luc cells; after 48 hours of treatment): decreased; toxicity to Hep3B cells (Hep3B-Luc cells; bioluminescence, 24, 48 and 72 hours): markedly toxic; effect on endogenous insulin expression / insulin promoter activity [2]: potently inhibited; reduction of endogenous insulin gene expression [2]: 50 fold; effect on HNF4α expression in MIN6 (HNF4α gene expression [3]): strongly repressed; toxicity in primary hepatocytes in vitro [4]: Toxicity was not observed; steatosis in primary mouse hepatocytes in vitro ([4]; 5μM, 3 days, Oil Red O): induced steatosis; OTC promoter-driven luciferase expression in CV-1 cells [5]: inhibited; OTC promoter-driven luciferase expression in HepG2 cells [5]: inhibited; apoptosis (TUNEL, cleaved caspase-3) in the normal liver (Hep3B cells): but not in the normal liver; apoptosis (TUNEL, cleaved caspase-3) within the tumor (Hep3B cells): high levels of apoptotic cells; tumor luciferase counts (Hep3B cells): some treated animals exhibited decreased luciferase counts, this did not occur in all animals; Oil Red O staining in normal liver and tumor (Hep3B cells; 20–57 days): marked induction; effect on panel of 60 human tumor cell lines [6]: Slowed growth and/or toxicity; acetylcarnitine (T6PNE cells): concurrent increase; longer chain acylcarnitines (C18, C18:1, C16, C14) (T6PNE cells): decreased levels; hepatic microsomal stability, compound remained [7]: 22%; HNF4α expression in the intestine or kidney (HNF4α protein; IP): does not change; HNF4α protein in the liver (HNF4α protein; IP): loss of HNF4α protein; number of cells expressing Ki67 in liver, intestine or kidney (HNF4α protein; versus vehicle): no difference; toxicity to tumor cell lines in vitro (tumor cell lines): toxic; effect on HNF4α DNA binding (HNF4α DNA binding): potently repressed; cross reactivity with L-type calcium channel (L-type calcium channel): significant cross reactivity; effect on HNF4α expression in HepG2 (HNF4α gene expression [8]): strongly repressed; hepatic steatosis in vivo (liver): marked fat accumulation (steatosis); effect on Kip2 expression (p57Kip2 expression): reduced; cross reactivity with CYP 2C19 (CYP (2C19)): significant cross reactivity; tolerability ([9]; IP once per day for 5 days, 30 mg/kg): well tolerated; blood chemistries, including ALT ([9]; VetScan Liver Panel): unaffected; activity as PPARγ agonist (PPARγ): lacked activity as a PPARγ agonist; also recorded: not to be a PPARγ agonist; effect on HNF4α protease sensitivity (DARTS) (HNF4α): induced altered HNF4α protease sensitivity
